Assay results as given in ChEMBL document CHEMBL5370638.
The source made the active and inactive calls. The rule behind the calls is not given here. Numbered stars: 1 amine (or outer) side, 2 acyl side, 3 side chain; on linkers, the order of the positions; unused ones are H or OH. Bridge positions count the residues as written; N and C are the ends. Square brackets hold non-standard residues; d marks the D form. Peptide text beside a SMILES is read from it. AMPB(E) = O=C(c1ccc(/N=N/c2ccc(CN[*:1])cc2)cc1)[*:2]; X3 = O=C(c1ccccc1/N=N\c1ccccc1C(=O)[*:2])[*:1]; X4 = O=C(c1ccccc1/N=N/c1ccccc1C(=O)[*:2])[*:1]; Dap = NC[C@H](N)C(=O)O

Assays:
Type in all cases: functional, cell-based
[1] = target: Vasopressin V1a receptor (Homo sapiens) (UniProt P37288); assay: Antagonist activity at human V1a receptor transfected in HEK293 cells at 10 uM relative to control; conditions: filed as antagonist
Sequence of Vasopressin V1a receptor (Homo sapiens) (P37288 whole entry, looked up): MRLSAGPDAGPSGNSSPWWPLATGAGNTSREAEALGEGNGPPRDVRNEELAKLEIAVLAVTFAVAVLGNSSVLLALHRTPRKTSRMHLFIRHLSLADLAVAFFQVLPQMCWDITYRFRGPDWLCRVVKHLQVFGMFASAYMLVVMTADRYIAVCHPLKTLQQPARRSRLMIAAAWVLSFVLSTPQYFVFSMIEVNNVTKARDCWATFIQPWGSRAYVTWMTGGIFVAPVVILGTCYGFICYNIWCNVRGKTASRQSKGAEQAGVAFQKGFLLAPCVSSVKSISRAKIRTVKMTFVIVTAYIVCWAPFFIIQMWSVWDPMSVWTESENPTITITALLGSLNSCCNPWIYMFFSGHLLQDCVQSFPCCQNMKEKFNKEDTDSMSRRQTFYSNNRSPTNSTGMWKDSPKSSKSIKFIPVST
How it was run: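 V1aR-expressing HEK293 cells received VP (1 nM final) premixed with test compound (10 or 100 μM), incubated for 1 h at 37 °C. IP1 accumulation was measured by HTRF (665/615 nm) and normalized to basal (0%) and maximal VP (100%). […] At least three independent experiments were run, each in triplicate.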

[2] = target: Vasopressin V1a receptor (Homo sapiens) (UniProt P37288); assay: Agonist activity at human V1a receptor transfected in HEK293 cells upto 10 uM incubated for 1 hr by IP-one HTRF assay
How it was run: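 Stable HEK293 lines expressing hOTR, hV1aR or hV1bR (10,000 cells/well, 48 h) were preincubated in stimulation buffer for 15 min, then given ligand for 1 h at 37 °C. Z-forms were pre-irradiated at 340 nm for 1 min.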

HEK293 = assay: Induction of C-terminal GFP-tagged V1b receptor internalization in HEK293 cells at 1 nM incubated for 60 mins by fluorescence microscopy analysis; conditions: Homo sapiens
How it was run: (§1)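 HEK293 cells stably expressing human V1bR with C-terminal GFP were plated overnight on poly-D-lysine coverslips and serum-starved for one day. Ligands in serum-free medium were applied for 60 min; the Z-form was diode-activated at 340 nm. Cells were fixed in 4% PFA, immunostained (anti-GFP, anti-pCREB, Hoechst) and imaged confocally. pCREB signal was normalized to medium-only controls; internalization was scored from GFP location.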

[3] = target: T1, Vasopressin V1b receptor (Homo sapiens) (UniProt P47901); assay: Activation of human C-terminal GFP-tagged V1b receptor in HEK293 cells assessed as CREB phosphorylation at 1 nM incubated for 60 mins by immunostaining analysis; how it was run: as §1
T1 sequence (whole entry): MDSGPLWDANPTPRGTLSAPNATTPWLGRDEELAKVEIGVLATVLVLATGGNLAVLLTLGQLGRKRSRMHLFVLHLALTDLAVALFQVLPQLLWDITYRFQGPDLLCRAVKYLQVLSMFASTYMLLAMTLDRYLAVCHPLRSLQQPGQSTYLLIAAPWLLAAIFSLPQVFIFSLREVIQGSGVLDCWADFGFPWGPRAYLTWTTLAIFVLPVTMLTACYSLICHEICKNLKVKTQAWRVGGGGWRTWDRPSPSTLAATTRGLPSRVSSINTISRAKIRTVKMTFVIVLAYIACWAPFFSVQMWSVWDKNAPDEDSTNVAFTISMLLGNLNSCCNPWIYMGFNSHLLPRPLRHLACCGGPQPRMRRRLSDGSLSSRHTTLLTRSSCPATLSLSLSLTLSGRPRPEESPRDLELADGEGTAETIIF

SMILES | Activity [1] | Activity [2] | Activity (HEK293) | also measured
NC(=O)CC[C@@H]1NC(=O)[C@H](Cc2ccccc2)NC(=O)[C@H](Cc2ccc(O)cc2)NC(=O)c2ccccc2/N=N/c2ccccc2C(=O)NC[C@@H](C(=O)N2CCC[C@H]2C(=O)N[C@@H](CCCN=C(N)N)C(=O)NCC(N)=O)NC(=O)[C@H](CC(N)=O)NC1=O (YFQN[Dap]PRG-NH2; linker N-5 via X4) | Active |  |  | 
NC(=O)CC[C@@H]1NC(=O)[C@H](Cc2ccccc2)NC(=O)[C@H](Cc2ccc(O)cc2)NC(=O)[C@@H](N)CSSC[C@@H](C(=O)NCc2ccc(/N=N/c3ccc(C(=O)NCC(N)=O)cc3)cc2)NC(=O)[C@H](CC(N)=O)NC1=O (H-CYFQNC[AMPB(E)]G-NH2; disulfide 1-6) |  | inactive |  | 
NC(=O)CC[C@@H]1NC(=O)[C@H](Cc2ccccc2)NC(=O)[C@H](Cc2ccc(O)cc2)NC(=O)c2ccccc2/N=N\c2ccccc2C(=O)NC[C@@H](C(=O)N2CCC[C@H]2C(=O)N[C@@H](CCCN=C(N)N)C(=O)NCC(N)=O)NC(=O)[C@H](CC(N)=O)NC1=O (YFQN[Dap]PRG-NH2; linker N-5 via X3) | Active |  |  | 
NC(=O)CC[C@@H]1NC(=O)[C@H](Cc2ccccc2)NC(=O)[C@H](Cc2ccc(O)cc2)NC(=O)[C@@H](N)CSSC[C@@H](C(=O)NCc2ccc(/N=N/c3ccc(C(=O)N[C@@H](CCCN=C(N)N)C(=O)NCC(N)=O)cc3)cc2)NC(=O)[C@H](CC(N)=O)NC1=O (H-CYFQNC[AMPB(E)]RG-NH2; disulfide 1-6) |  | inactive |  | 
NC(=O)CC[C@@H]1NC(=O)[C@H](Cc2ccc(/N=N\c3ccccc3)cc2)NC(=O)[C@H](Cc2ccc(O)cc2)NC(=O)[C@@H](N)CSSC[C@@H](C(=O)N2CCC[C@H]2C(=O)N[C@@H](CCCN=C(N)N)C(=O)NCC(N)=O)NC(=O)[C@H](CC(N)=O)NC1=O |  |  | Active | 
NC(=O)CC[C@@H]1NC(=O)[C@H](Cc2ccc(/N=N/c3ccccc3)cc2)NC(=O)[C@H](Cc2ccc(O)cc2)NC(=O)[C@@H](N)CSSC[C@@H](C(=O)N2CCC[C@H]2C(=O)N[C@@H](CCCN=C(N)N)C(=O)NCC(N)=O)NC(=O)[C@H](CC(N)=O)NC1=O |  |  | inactive | Activity [3]: inactive
